Data from ChEMBL document CHEMBL1154352, “Toll-like receptor 7 selective synthetic oligoribonucleotide agonists: synthesis and structure-activity relationship studies” (J Med Chem, 2009).
The source made the active and inactive calls. The rule behind the calls is not given here.

Legend:
[1] = biological target: T1, Toll-like receptor 9 (Mus musculus) (UniProt Q9EQU3); assay: Activation of mouse TLR9 expressed in HEK293 assessed as induction of NF-kappaB activity reporter gene assay; type: cell-based
T1 sequence (whole entry): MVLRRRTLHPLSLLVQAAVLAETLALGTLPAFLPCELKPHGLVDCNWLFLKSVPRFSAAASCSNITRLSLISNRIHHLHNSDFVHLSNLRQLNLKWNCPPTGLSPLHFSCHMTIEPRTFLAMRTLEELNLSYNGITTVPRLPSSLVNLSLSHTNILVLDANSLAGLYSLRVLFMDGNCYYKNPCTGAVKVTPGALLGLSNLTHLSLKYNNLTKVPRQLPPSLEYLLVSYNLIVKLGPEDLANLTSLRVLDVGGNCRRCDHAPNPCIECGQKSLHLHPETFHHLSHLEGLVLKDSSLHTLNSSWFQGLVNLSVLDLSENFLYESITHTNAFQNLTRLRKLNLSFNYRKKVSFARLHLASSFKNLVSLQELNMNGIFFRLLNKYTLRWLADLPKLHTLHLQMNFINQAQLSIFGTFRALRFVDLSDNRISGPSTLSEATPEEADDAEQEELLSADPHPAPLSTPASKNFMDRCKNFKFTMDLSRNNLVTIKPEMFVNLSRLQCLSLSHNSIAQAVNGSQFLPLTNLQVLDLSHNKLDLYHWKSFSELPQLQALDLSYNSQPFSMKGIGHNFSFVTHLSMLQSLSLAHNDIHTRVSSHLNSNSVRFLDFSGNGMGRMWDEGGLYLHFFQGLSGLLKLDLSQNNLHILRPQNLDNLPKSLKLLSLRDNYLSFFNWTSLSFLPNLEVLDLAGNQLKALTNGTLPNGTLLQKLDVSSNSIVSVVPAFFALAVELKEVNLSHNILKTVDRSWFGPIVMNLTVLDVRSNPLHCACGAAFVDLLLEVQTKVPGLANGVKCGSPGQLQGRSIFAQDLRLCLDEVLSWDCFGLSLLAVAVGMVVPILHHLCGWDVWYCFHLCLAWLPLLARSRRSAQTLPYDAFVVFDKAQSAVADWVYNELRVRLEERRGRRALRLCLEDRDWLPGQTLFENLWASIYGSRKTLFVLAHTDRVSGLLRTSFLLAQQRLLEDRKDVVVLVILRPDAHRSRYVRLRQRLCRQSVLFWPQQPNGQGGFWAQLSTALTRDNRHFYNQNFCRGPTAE

[2] = biological target: Toll-like receptor 3 (Homo sapiens) (UniProt O15455); assay: Activation of human TLR3 expressed in HEK293 assessed as induction of NF-kappaB activity reporter gene assay; type: cell-based
Chain of Toll-like receptor 3 (Homo sapiens) (O15455 whole entry): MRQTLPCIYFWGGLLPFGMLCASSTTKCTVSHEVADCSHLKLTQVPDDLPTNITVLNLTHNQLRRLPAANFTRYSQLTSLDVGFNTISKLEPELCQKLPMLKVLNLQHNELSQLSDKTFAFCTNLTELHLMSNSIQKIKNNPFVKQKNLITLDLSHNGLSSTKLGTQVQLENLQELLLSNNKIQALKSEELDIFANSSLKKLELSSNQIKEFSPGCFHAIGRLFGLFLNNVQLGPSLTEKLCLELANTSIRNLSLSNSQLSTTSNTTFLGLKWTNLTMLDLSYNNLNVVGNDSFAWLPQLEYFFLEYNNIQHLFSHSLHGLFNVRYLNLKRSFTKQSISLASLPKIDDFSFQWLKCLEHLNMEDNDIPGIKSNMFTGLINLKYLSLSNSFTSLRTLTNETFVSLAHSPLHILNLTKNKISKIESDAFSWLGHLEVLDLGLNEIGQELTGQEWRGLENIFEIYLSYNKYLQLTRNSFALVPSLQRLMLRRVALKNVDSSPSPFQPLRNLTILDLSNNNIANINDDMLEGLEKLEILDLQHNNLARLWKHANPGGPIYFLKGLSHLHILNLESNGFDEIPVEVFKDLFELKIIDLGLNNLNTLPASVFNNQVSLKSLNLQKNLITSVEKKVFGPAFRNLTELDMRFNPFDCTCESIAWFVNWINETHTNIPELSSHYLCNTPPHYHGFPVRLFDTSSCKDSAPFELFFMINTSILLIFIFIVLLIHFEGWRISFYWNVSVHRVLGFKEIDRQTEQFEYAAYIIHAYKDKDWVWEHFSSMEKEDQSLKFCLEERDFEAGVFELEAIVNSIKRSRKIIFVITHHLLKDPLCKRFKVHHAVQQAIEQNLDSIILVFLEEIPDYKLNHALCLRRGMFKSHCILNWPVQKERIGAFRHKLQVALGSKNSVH

[3] = organism: Homo sapiens; assay: Immunostimulatory activity in human pDC assessed as induction of IFNalpha at 100 ug/ml after 24 hrs; type: functional
How it was run: (§1)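 Human pDCs plated at 1 × 10^6 cells/mL; compounds in PBS added, 37 °C for 24 h; supernatant cytokines/chemokines by human Luminex multiplex kit.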

[4] = test system: PBMC; assay: Immunomodulatory activity in human PBMC assessed as induction of IL12 at 100 ug/ml after 24 hrs; type: functional, cell-based
How it was run: (§2)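 Human PBMCs plated at 5 × 10^6 cells/mL; compounds dissolved in PBS added at various concentrations, 37 °C for 24 h. Supernatant cytokines/chemokines quantified with human Luminex multiplex kit.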

[5] = test system: PBMC; assay: Immunomodulatory activity in human PBMC assessed as induction of IL12 at 50 ug/ml after 24 hrs; type: functional, cell-based; how it was run: as §2
[6] = test system: PBMC; assay: Immunomodulatory activity in human PBMC assessed as induction of TNFalpha at 50 ug/ml after 24 hrs; type: functional, cell-based; how it was run: as §2
[7] = test system: PBMC; assay: Immunomodulatory activity in human PBMC assessed as induction of IFNalpha at 50 ug/ml after 24 hrs; type: functional, cell-based; how it was run: as §2
[8] = test system: PBMC; assay: Immunomodulatory activity in human PBMC assessed as induction of MIP1alpha at 50 ug/ml after 24 hrs; type: functional, cell-based; how it was run: as §2
[9] = test system: PBMC; assay: Immunomodulatory activity in human PBMC assessed as induction of MIP1beta at 50 ug/ml after 24 hrs; type: functional, cell-based; how it was run: as §2
[10] = test system: PBMC; assay: Immunomodulatory activity in human PBMC assessed as induction of IP10 at 50 ug/ml after 24 hrs; type: functional, cell-based; how it was run: as §2
[11] = test system: PBMC; assay: Immunomodulatory activity in human PBMC assessed as induction of MCP1 at 50 ug/ml after 24 hrs; type: functional, cell-based; how it was run: as §2
[12] = test system: PBMC; assay: Immunomodulatory activity in human PBMC assessed as induction of IL6 at 50 ug/ml after 24 hrs; type: functional, cell-based; how it was run: as §2
[13] = test system: PBMC; assay: Immunomodulatory activity in human PBMC assessed as induction of IL1-beta at 50 ug/ml after 24 hrs; type: functional, cell-based; how it was run: as §2
[14] = organism: Homo sapiens; assay: Immunostimulatory activity in human pDC assessed as induction of IP10 at 100 ug/ml after 24 hrs; type: functional; how it was run: as §1
[15] = organism: Homo sapiens; assay: Immunostimulatory activity in human pDC assessed as induction of IL6 at 100 ug/ml after 24 hrs; type: functional; how it was run: as §1
[16] = organism: Homo sapiens; assay: Immunostimulatory activity in human mDC assessed as induction of IFNalpha at 100 ug/ml after 24 hrs; type: functional
How it was run: (§3)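 Human mDCs isolated from PBMCs by CD19+ B-cell depletion then BDCA1 positive selection; plated at 1 × 10^6 cells/mL, compounds in PBS, 37 °C for 24 h; supernatant cytokines by human Luminex multiplex. Representative of four independent experiments.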

[17] = organism: Homo sapiens; assay: Immunostimulatory activity in human mDC assessed as induction of IP10 at 100 ug/ml after 24 hrs; type: functional; how it was run: as §3
[18] = organism: Homo sapiens; assay: Immunostimulatory activity in human mDC assessed as induction of IL12 at 100 ug/ml after 24 hrs; type: functional; how it was run: as §3
[19] = organism: Homo sapiens; assay: Immunostimulatory activity in human mDC assessed as induction of IL6 at 100 ug/ml after 24 hrs; type: functional; how it was run: as §3
[20] = organism: Homo sapiens; assay: Immunostimulatory activity in human mDC assessed as induction of TNFalpha at 100 ug/ml after 24 hrs; type: functional; how it was run: as §3
[21] = test system: PBMC; assay: Immunomodulatory activity in human PBMC assessed as induction of IFN-alpha at 100 ug/ml after 24 hrs

| Activity [1] | Activity [2] | Structure (SMILES) | Activity [4] [pg/mL] | Activity [5] [pg/mL] | Activity [6] [pg/mL] | Activity [7] [pg/mL] | Activity [8] [pg/mL] | Activity [9] [pg/mL] | Activity [10] [pg/mL] | Activity [11] [pg/mL] | Activity [12] [pg/mL] | Activity [13] [pg/mL] | Activity [14] | Activity [15] | Activity [16] | Activity [17] | Activity [18] | Activity [19] | Activity [20] | IFN-alpha [21] [pg/mL] | other results |
| --- | --- | --- | --- | --- | --- | --- | --- | --- | --- | --- | --- | --- | --- | --- | --- | --- | --- | --- | --- | --- | --- |
| inactive | inactive | Nc1ncnc2c1ncn2[C@@H]1O[C@H](CO)[C@@H](OP(=O)(S)OC[C@H]2O[C@@H](n3cnc4c(N)ncnc43)[C@H](O)[C@@H]2OP(=O)(S)OC[C@H]2O[C@@H](n3cnc4c(N)ncnc43)[C@H](O)[C@@H]2OP(=O)(S)OC[C@H]2O[C@@H](n3cnc4c(N)ncnc43)[C@H](O)[C@@H]2OP(=O)(S)OC[C@H]2O[C@@H](n3cnc4c(N)ncnc43)[C@H](O)[C@@H]2OP(=O)(S)OC[C@H]2O[C@@H](n3cnc4c(N)ncnc43)[C@H](O)[C@@H]2OP(=O)(S)OC[C@H]2O[C@@H](n3cnc4c(N)ncnc43)[C@H](O)[C@@H]2OP(=O)(S)OC[C@H]2O[C@@H](n3cnc4c(N)ncnc43)[C@H](O)[C@@H]2OP(=O)(S)OC[C@H]2O[C@@H](n3cnc4c(N)ncnc43)[C@H](O)[C@@H]2OP(=O)(S)OC[C@H]2O[C@@H](n3cnc4c(N)ncnc43)[C@H](O)[C@@H]2OP(=O)(S)OC[C@H]2O[C@@H](n3cnc4c(N)ncnc43)[C@H](O)[C@@H]2OP(=O)(S)OCC(O)COP(=O)(S)O[C@H]2[C@@H](O)[C@H](n3cnc4c(N)ncnc43)O[C@@H]2COP(=O)(S)O[C@H]2[C@@H](O)[C@H](n3cnc4c(N)ncnc43)O[C@@H]2COP(=O)(S)O[C@H]2[C@@H](O)[C@H](n3cnc4c(N)ncnc43)O[C@@H]2COP(=O)(S)O[C@H]2[C@@H](O)[C@H](n3cnc4c(N)ncnc43)O[C@@H]2COP(=O)(S)O[C@H]2[C@@H](O)[C@H](n3cnc4c(N)ncnc43)O[C@@H]2COP(=O)(S)O[C@H]2[C@@H](O)[C@H](n3cnc4c(N)ncnc43)O[C@@H]2COP(=O)(S)O[C@H]2[C@@H](O)[C@H](n3cnc4c(N)ncnc43)O[C@@H]2COP(=O)(S)O[C@H]2[C@@H](O)[C@H](n3cnc4c(N)ncnc43)O[C@@H]2COP(=O)(S)O[C@H]2[C@@H](O)[C@H](n3cnc4c(N)ncnc43)O[C@@H]2COP(=O)(S)O[C@H]2[C@@H](O)[C@H](n3cnc4c(N)ncnc43)O[C@@H]2COP(=O)(S)O[C@H]2[C@@H](O)[C@H](n3cnc4c(N)ncnc43)O[C@@H]2CO)[C@H]1O (stereo partly specified) | 183 | 138 | 0 | 12 | 43 | 83 | 4 | 724 | 12 | 28 | inactive | inactive | inactive | inactive | inactive | inactive | inactive | 0 | Activity [3]: inactive |
| inactive | inactive | Nc1ccn([C@@H]2O[C@H](COP(=O)(S)O[C@H]3[C@@H](O)[C@H](n4cnc5c(=O)[nH]c(N)nc54)O[C@@H]3COP(=O)(S)O[C@H]3[C@@H](O)[C@H](n4ccc(=O)[nH]c4=O)O[C@@H]3COP(=O)(S)OCCCO)[C@@H](OP(=O)(S)OC[C@H]3O[C@@H](n4ccc(=O)[nH]c4=O)[C@H](O)[C@@H]3OP(=O)(S)OC[C@H]3O[C@@H](n4cnc5c(=O)[nH]c(N)nc54)[C@H](O)[C@@H]3OP(=O)(S)OC[C@H]3O[C@@H](n4ccc(N)nc4=O)[C@H](O)[C@@H]3OP(=O)(S)OC[C@H]3O[C@@H](n4ccc(=O)[nH]c4=O)[C@H](O)[C@@H]3OP(=O)(S)OC[C@H]3O[C@@H](n4ccc(=O)[nH]c4=O)[C@H](O)[C@@H]3OP(=O)(S)OC[C@H]3O[C@@H](n4cnc5c(=O)[nH]c(N)nc54)[C@H](O)[C@@H]3OP(=O)(S)OC[C@H]3O[C@@H](n4ccc(=O)[nH]c4=O)[C@H](O)[C@@H]3OP(=O)(S)OC[C@H]3O[C@@H](n4cnc5c(=O)[nH]c(N)nc54)[C@H](O)[C@@H]3OP(=O)(S)OCC(O)COP(=O)(S)O[C@H]3[C@@H](O)[C@H](n4cnc5c(=O)[nH]c(N)nc54)O[C@@H]3COP(=O)(S)O[C@H]3[C@@H](O)[C@H](n4ccc(=O)[nH]c4=O)O[C@@H]3COP(=O)(S)O[C@H]3[C@@H](O)[C@H](n4cnc5c(=O)[nH]c(N)nc54)O[C@@H]3COP(=O)(S)O[C@H]3[C@@H](O)[C@H](n4ccc(=O)[nH]c4=O)O[C@@H]3COP(=O)(S)O[C@H]3[C@@H](O)[C@H](n4ccc(=O)[nH]c4=O)O[C@@H]3COP(=O)(S)O[C@H]3[C@@H](O)[C@H](n4ccc(N)nc4=O)O[C@@H]3COP(=O)(S)O[C@H]3[C@@H](O)[C@H](n4cnc5c(=O)[nH]c(N)nc54)O[C@@H]3COP(=O)(S)O[C@H]3[C@@H](O)[C@H](n4ccc(=O)[nH]c4=O)O[C@@H]3COP(=O)(S)O[C@H]3[C@@H](O)[C@H](n4ccc(N)nc4=O)O[C@@H]3COP(=O)(S)O[C@H]3[C@@H](O)[C@H](n4cnc5c(=O)[nH]c(N)nc54)O[C@@H]3COP(=O)(S)O[C@H]3[C@@H](O)[C@H](n4ccc(=O)[nH]c4=O)O[C@@H]3COP(=O)(S)OCCCO)[C@H]2O)c(=O)n1 (stereo partly specified) | 715 | 570 | 541 | 56 | 4760 | 5730 | 24 | 46700 | 3980 | 568 | Active | Active | Active | Active | Active | Active | Active | 81.6 |  |
